System: U2OS
Assay: Multiplex assay against U2OS
Assay type: toxicity, cell-based
Details: human
How it was run: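 Per cents of healthy-nucleus cells form the tubulin, mitochondrial-mass and membrane-permeability phenotype values. Live cells were stained at seeding with Hoechst33342, BioTracker Green Microtubule Cytoskeleton Dye, MitoTracker Red and Annexin V Alexa Fluor 680. After compound addition they were imaged on a CQ1 microscope at 37°C and 5% CO2, and CellPathfinder machine-learning gating split them into Hoechst high-intensity objects or normal cells, normal cells into healthy, pyknosed or fragmented nuclei, and pyknosed cells into mitotic or apoptotic.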

[1] = 12 h, 1 µM, compound concentration 1 uM, replicate 1
[2] = 12 h, 1 µM, compound concentration 1 uM, replicate 2
[3] = 12 h, 10 µM, compound concentration 10 uM, replicate 1
[4] = 12 h, 10 µM, compound concentration 10 uM, replicate 2
[5] = 24 h, 1 µM, compound concentration 1 uM, replicate 1
[6] = 24 h, 1 µM, compound concentration 1 uM, replicate 2
[7] = 24 h, 10 µM, compound concentration 10 uM, replicate 1
[8] = 24 h, 10 µM, compound concentration 10 uM, replicate 2
[9] = 48 h, 1 µM, compound concentration 1 uM, replicate 1
[10] = 48 h, 1 µM, compound concentration 1 uM, replicate 2
[11] = 48 h, 10 µM, compound concentration 10 uM, replicate 1
[12] = 48 h, 10 µM, compound concentration 10 uM, replicate 2

Cc1cc(-c2ccc3c(c2)CC[C@H]3N2CC3(CCN(C(=O)Cc4cn5cc(C)sc5n4)CC3)C2)ncn1 [PF-5190457]
Population Apoptotic (%) [1]: 82% | Population Fragmented Nuclei (%) [1]: 24% | Population Healthy Nuclei (%) [1]: 65% | Population Hoechst High Intensity Objects (%) [1]: 1% | Population Membrane Permeable-Phenotype (%) [1]: 7% | Population Mitochondria Different-Phenotype (%) [1]: 3% | Population Mitotic Cells (%) [1]: 17% | Population Normal (%) [1]: 98% | Population Pyknosed Nuclei (%) [1]: 9% | Population Tubulin-Different-Phenotype (%) [1]: 4% | Total Cell Count [1]: 239 | Population Apoptotic (%) [2]: 63% | Population Fragmented Nuclei (%) [2]: 21% | Population Healthy Nuclei (%) [2]: 66% | Population Hoechst High Intensity Objects (%) [2]: 0% | Population Membrane Permeable-Phenotype (%) [2]: 4% | Population Mitotic Cells (%) [2]: 36% | Population Normal (%) [2]: 100% | Population Pyknosed Nuclei (%) [2]: 11% | Population Tubulin-Different-Phenotype (%) [2]: 3% | Total Cell Count [2]: 93 | Population Apoptotic (%) [3]: 61% | Population Fragmented Nuclei (%) [3]: 18% | Population Healthy Nuclei (%) [3]: 66% | Population Hoechst High Intensity Objects (%) [3]: 2% | Population Membrane Permeable-Phenotype (%) [3]: 7% | Population Mitochondria Different-Phenotype (%) [3]: 5% | Population Mitotic Cells (%) [3]: 38% | Population Normal (%) [3]: 97% | Population Pyknosed Nuclei (%) [3]: 14% | Population Tubulin-Different-Phenotype (%) [3]: 5% | Total Cell Count [3]: 238 | Population Apoptotic (%) [4]: 71% | Population Fragmented Nuclei (%) [4]: 14% | Population Healthy Nuclei (%) [4]: 74% | Population Hoechst High Intensity Objects (%) [4]: 1% | Population Membrane Permeable-Phenotype (%) [4]: 8% | Population Mitochondria Different-Phenotype (%) [4]: 10% | Population Mitotic Cells (%) [4]: 28% | Population Normal (%) [4]: 98% | Population Pyknosed Nuclei (%) [4]: 11% | Population Tubulin-Different-Phenotype (%) [4]: 6% | Total Cell Count [4]: 126 | Population Apoptotic (%) [5]: 69% | Population Fragmented Nuclei (%) [5]: 25% | Population Healthy Nuclei (%) [5]: 66% | Population Hoechst High Intensity Objects (%) [5]: 1% | Population Membrane Permeable-Phenotype (%) [5]: 8% | Population Mitochondria Different-Phenotype (%) [5]: 3% | Population Mitotic Cells (%) [5]: 30% | Population Normal (%) [5]: 98% | Population Pyknosed Nuclei (%) [5]: 8% | Population Tubulin-Different-Phenotype (%) [5]: 5% | Total Cell Count [5]: 282 | Population Apoptotic (%) [6]: 33% | Population Fragmented Nuclei (%) [6]: 21% | Population Healthy Nuclei (%) [6]: 76% | Population Hoechst High Intensity Objects (%) [6]: 0% | Population Membrane Permeable-Phenotype (%) [6]: 6% | Population Mitochondria Different-Phenotype (%) [6]: 1% | Population Mitotic Cells (%) [6]: 66% | Population Normal (%) [6]: 99% | Population Pyknosed Nuclei (%) [6]: 2% | Population Tubulin-Different-Phenotype (%) [6]: 2% | Total Cell Count [6]: 126 | Population Apoptotic (%) [7]: 67% | Population Fragmented Nuclei (%) [7]: 18% | Population Healthy Nuclei (%) [7]: 72% | Population Hoechst High Intensity Objects (%) [7]: 2% | Population Membrane Permeable-Phenotype (%) [7]: 3% | Population Mitochondria Different-Phenotype (%) [7]: 0% | Population Mitotic Cells (%) [7]: 32% | Population Normal (%) [7]: 97% | Population Pyknosed Nuclei (%) [7]: 9% | Population Tubulin-Different-Phenotype (%) [7]: 1% | Total Cell Count [7]: 295 | Population Apoptotic (%) [8]: 84% | Population Healthy Nuclei (%) [8]: 69% | Population Hoechst High Intensity Objects (%) [8]: 1% | Population Membrane Permeable-Phenotype (%) [8]: 11% | Population Mitochondria Different-Phenotype (%) [8]: 8% | Population Mitotic Cells (%) [8]: 15% | Population Normal (%) [8]: 98% | Population Pyknosed Nuclei (%) [8]: 12% | Population Tubulin-Different-Phenotype (%) [8]: 4% | Total Cell Count [8]: 154 | Population Apoptotic (%) [9]: 84% | Population Fragmented Nuclei (%) [9]: 20% | Population Healthy Nuclei (%) [9]: 71% | Population Hoechst High Intensity Objects (%) [9]: 0% | Population Membrane Permeable-Phenotype (%) [9]: 7% | Population Mitochondria Different-Phenotype (%) [9]: 4% | Population Mitotic Cells (%) [9]: 15% | Population Normal (%) [9]: 99% | Population Pyknosed Nuclei (%) [9]: 8% | Population Tubulin-Different-Phenotype (%) [9]: 4% | Total Cell Count [9]: 402 | Population Apoptotic (%) [10]: 66% | Population Fragmented Nuclei (%) [10]: 16% | Population Healthy Nuclei (%) [10]: 78% | Population Hoechst High Intensity Objects (%) [10]: 2% | Population Membrane Permeable-Phenotype (%) [10]: 4% | Population Mitochondria Different-Phenotype (%) [10]: 2% | Population Mitotic Cells (%) [10]: 33% | Population Normal (%) [10]: 97% | Population Pyknosed Nuclei (%) [10]: 5% | Population Tubulin-Different-Phenotype (%) [10]: 2% | Total Cell Count [10]: 184 | Population Apoptotic (%) [11]: 74% | Population Fragmented Nuclei (%) [11]: 16% | Population Healthy Nuclei (%) [11]: 71% | Population Hoechst High Intensity Objects (%) [11]: 3% | Population Membrane Permeable-Phenotype (%) [11]: 5% | Population Mitochondria Different-Phenotype (%) [11]: 2% | Population Mitotic Cells (%) [11]: 25% | Population Normal (%) [11]: 96% | Population Pyknosed Nuclei (%) [11]: 12% | Population Tubulin-Different-Phenotype (%) [11]: 3% | Total Cell Count [11]: 389 | Population Apoptotic (%) [12]: 76% | Population Fragmented Nuclei (%) [12]: 18% | Population Membrane Permeable-Phenotype (%) [12]: 11% | Population Mitochondria Different-Phenotype (%) [12]: 6% | Population Mitotic Cells (%) [12]: 23% | Population Pyknosed Nuclei (%) [12]: 10% | Population Tubulin-Different-Phenotype (%) [12]: 4% | Total Cell Count [12]: 217

O=C(Nc1cc(-c2ccccc2)nn1-c1ccccc1F)c1ccc([N+](=O)[O-])cc1
Population Apoptotic (%) [1]: 86% | Population Fragmented Nuclei (%) [1]: 25% | Population Healthy Nuclei (%) [1]: 66% | Population Hoechst High Intensity Objects (%) [1]: 4% | Population Membrane Permeable-Phenotype (%) [1]: 10% | Population Mitochondria Different-Phenotype (%) [1]: 4% | Population Mitotic Cells (%) [1]: 13% | Population Normal (%) [1]: 95% | Population Pyknosed Nuclei (%) [1]: 8% | Population Tubulin-Different-Phenotype (%) [1]: 4% | Total Cell Count [1]: 293 | Population Apoptotic (%) [2]: 91% | Population Fragmented Nuclei (%) [2]: 14% | Population Healthy Nuclei (%) [2]: 78% | Population Hoechst High Intensity Objects (%) [2]: 1% | Population Membrane Permeable-Phenotype (%) [2]: 9% | Population Mitotic Cells (%) [2]: 8% | Population Normal (%) [2]: 98% | Population Pyknosed Nuclei (%) [2]: 6% | Population Tubulin-Different-Phenotype (%) [2]: 9% | Total Cell Count [2]: 182 | Population Apoptotic (%) [3]: 66% | Population Fragmented Nuclei (%) [3]: 30% | Population Healthy Nuclei (%) [3]: 60% | Population Hoechst High Intensity Objects (%) [3]: 3% | Population Membrane Permeable-Phenotype (%) [3]: 11% | Population Mitochondria Different-Phenotype (%) [3]: 5% | Population Mitotic Cells (%) [3]: 33% | Population Normal (%) [3]: 96% | Population Pyknosed Nuclei (%) [3]: 9% | Population Tubulin-Different-Phenotype (%) [3]: 7% | Total Cell Count [3]: 293 | Population Apoptotic (%) [4]: 94% | Population Fragmented Nuclei (%) [4]: 12% | Population Healthy Nuclei (%) [4]: 73% | Population Hoechst High Intensity Objects (%) [4]: 0% | Population Mitochondria Different-Phenotype (%) [4]: 8% | Population Mitotic Cells (%) [4]: 5% | Population Normal (%) [4]: 100% | Population Pyknosed Nuclei (%) [4]: 13% | Population Tubulin-Different-Phenotype (%) [4]: 6% | Total Cell Count [4]: 134 | Population Apoptotic (%) [5]: 91% | Population Fragmented Nuclei (%) [5]: 24% | Population Healthy Nuclei (%) [5]: 68% | Population Hoechst High Intensity Objects (%) [5]: 3% | Population Membrane Permeable-Phenotype (%) [5]: 6% | Population Mitochondria Different-Phenotype (%) [5]: 4% | Population Mitotic Cells (%) [5]: 8% | Population Normal (%) [5]: 96% | Population Pyknosed Nuclei (%) [5]: 7% | Population Tubulin-Different-Phenotype (%) [5]: 5% | Total Cell Count [5]: 342 | Population Apoptotic (%) [6]: 100% | Population Fragmented Nuclei (%) [6]: 15% | Population Healthy Nuclei (%) [6]: 76% | Population Hoechst High Intensity Objects (%) [6]: 1% | Population Membrane Permeable-Phenotype (%) [6]: 9% | Population Mitochondria Different-Phenotype (%) [6]: 5% | Population Mitotic Cells (%) [6]: 0% | Population Normal (%) [6]: 98% | Population Pyknosed Nuclei (%) [6]: 8% | Population Tubulin-Different-Phenotype (%) [6]: 6% | Total Cell Count [6]: 226 | Population Apoptotic (%) [7]: 91% | Population Fragmented Nuclei (%) [7]: 25% | Population Healthy Nuclei (%) [7]: 64% | Population Hoechst High Intensity Objects (%) [7]: 1% | Population Membrane Permeable-Phenotype (%) [7]: 7% | Population Mitochondria Different-Phenotype (%) [7]: 3% | Population Mitotic Cells (%) [7]: 8% | Population Normal (%) [7]: 98% | Population Pyknosed Nuclei (%) [7]: 9% | Population Tubulin-Different-Phenotype (%) [7]: 5% | Total Cell Count [7]: 353 | Population Apoptotic (%) [8]: 100% | Population Fragmented Nuclei (%) [8]: 14% | Population Healthy Nuclei (%) [8]: 76% | Population Hoechst High Intensity Objects (%) [8]: 0% | Population Membrane Permeable-Phenotype (%) [8]: 11% | Population Mitochondria Different-Phenotype (%) [8]: 8% | Population Mitotic Cells (%) [8]: 0% | Population Normal (%) [8]: 99% | Population Tubulin-Different-Phenotype (%) [8]: 8% | Total Cell Count [8]: 164 | Population Apoptotic (%) [9]: 89% | Population Fragmented Nuclei (%) [9]: 17% | Population Healthy Nuclei (%) [9]: 73% | Population Hoechst High Intensity Objects (%) [9]: 2% | Population Membrane Permeable-Phenotype (%) [9]: 9% | Population Mitochondria Different-Phenotype (%) [9]: 5% | Population Mitotic Cells (%) [9]: 10% | Population Normal (%) [9]: 97% | Population Pyknosed Nuclei (%) [9]: 8% | Population Tubulin-Different-Phenotype (%) [9]: 5% | Total Cell Count [9]: 475 | Population Apoptotic (%) [10]: 90% | Population Fragmented Nuclei (%) [10]: 12% | Population Healthy Nuclei (%) [10]: 79% | Population Hoechst High Intensity Objects (%) [10]: 1% | Population Membrane Permeable-Phenotype (%) [10]: 6% | Population Mitochondria Different-Phenotype (%) [10]: 4% | Population Normal (%) [10]: 98% | Total Cell Count [10]: 371 | Population Apoptotic (%) [11]: 81% | Population Fragmented Nuclei (%) [11]: 20% | Population Healthy Nuclei (%) [11]: 67% | Population Hoechst High Intensity Objects (%) [11]: 2% | Population Membrane Permeable-Phenotype (%) [11]: 8% | Population Mitochondria Different-Phenotype (%) [11]: 4% | Population Mitotic Cells (%) [11]: 18% | Population Normal (%) [11]: 97% | Population Pyknosed Nuclei (%) [11]: 12% | Population Tubulin-Different-Phenotype (%) [11]: 6% | Total Cell Count [11]: 445 | Population Apoptotic (%) [12]: 89% | Population Fragmented Nuclei (%) [12]: 10% | Population Healthy Nuclei (%) [12]: 76% | Population Membrane Permeable-Phenotype (%) [12]: 11% | Population Mitochondria Different-Phenotype (%) [12]: 8% | Population Mitotic Cells (%) [12]: 10% | Population Pyknosed Nuclei (%) [12]: 13% | Population Tubulin-Different-Phenotype (%) [12]: 8% | Total Cell Count [12]: 226
